According to ChEMBL document CHEMBL2157887, “Adamantyl carboxamides and acetamides as potent human 11β-hydroxysteroid dehydrogenase type 1 inhibitors” (Bioorg Med Chem, 2012):
Activity calls are given as the source filed them. No cut-off for these calls is given here.

Key:
[1] = molecular target: T1, 11-beta-hydroxysteroid dehydrogenase type 2 (Homo sapiens) (UniProt P80365); experiment: Inhibition of human 11beta-HSD2 expressed in CHO cells assessed as conversion of [3H]cortisol to [3H]cortisone at 10 uM after 2 hrs
T1 sequence (whole entry): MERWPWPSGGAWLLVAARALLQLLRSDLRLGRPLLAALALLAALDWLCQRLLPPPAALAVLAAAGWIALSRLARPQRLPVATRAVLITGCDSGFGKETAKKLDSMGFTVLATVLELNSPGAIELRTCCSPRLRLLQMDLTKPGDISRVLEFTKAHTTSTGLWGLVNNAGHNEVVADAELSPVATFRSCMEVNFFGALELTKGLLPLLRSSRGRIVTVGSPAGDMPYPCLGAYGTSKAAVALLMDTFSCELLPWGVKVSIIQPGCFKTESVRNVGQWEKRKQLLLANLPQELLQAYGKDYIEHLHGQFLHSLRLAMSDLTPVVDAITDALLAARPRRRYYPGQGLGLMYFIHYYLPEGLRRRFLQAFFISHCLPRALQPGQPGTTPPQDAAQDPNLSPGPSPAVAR

[2] = molecular target: T2, 17-beta-hydroxysteroid dehydrogenase type 1 (Homo sapiens) (UniProt P14061); experiment: Inhibition of human 17beta-HSD1 in human T47D cells assessed as conversion of [3H]E1 to [3H]E2 at 10 uM after 30 mins; assay type: cell-based
T2 sequence (whole entry): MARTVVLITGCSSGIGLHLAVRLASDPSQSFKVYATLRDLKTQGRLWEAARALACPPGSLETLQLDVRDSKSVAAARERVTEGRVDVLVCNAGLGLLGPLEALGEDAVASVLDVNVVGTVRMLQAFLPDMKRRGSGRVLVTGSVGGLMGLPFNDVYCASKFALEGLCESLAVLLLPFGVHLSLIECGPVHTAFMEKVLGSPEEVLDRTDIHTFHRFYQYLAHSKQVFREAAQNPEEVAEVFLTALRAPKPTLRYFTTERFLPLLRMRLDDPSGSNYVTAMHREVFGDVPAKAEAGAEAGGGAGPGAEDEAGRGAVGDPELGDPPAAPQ

[3] = Half life in human liver microsomes by HPLC analysis in presence of NADPH; assay type: ADME, Microsome
Summary of the method: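 Parent compound incubated with human liver microsomes plus NADPH cofactor at 37 °C for 40 min; remaining parent quantified by HPLC to derive T1/2.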

[4] = molecular target: 11-beta-hydroxysteroid dehydrogenase 1 (Homo sapiens) (UniProt P28845); experiment: Inhibition of human 11beta-HSD1 expressed in HEK293 cells assessed as conversion of [3H]cortisone to [3H]cortisol at 1 uM after 2 hrs by scintillation counting; assay type: cell-based
Chain of 11-beta-hydroxysteroid dehydrogenase 1 (Homo sapiens) (P28845 whole entry, looked up): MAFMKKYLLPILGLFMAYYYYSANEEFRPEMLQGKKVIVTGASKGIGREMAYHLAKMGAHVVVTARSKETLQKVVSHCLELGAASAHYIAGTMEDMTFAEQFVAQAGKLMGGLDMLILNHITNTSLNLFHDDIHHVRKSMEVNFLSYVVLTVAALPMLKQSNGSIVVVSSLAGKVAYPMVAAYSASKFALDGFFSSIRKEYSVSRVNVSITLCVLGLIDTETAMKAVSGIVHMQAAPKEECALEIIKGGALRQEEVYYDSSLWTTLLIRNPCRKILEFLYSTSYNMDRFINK
Summary of the method: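 HSD11B1-stably transfected HEK-293 cells grown to 80% confluence, then given serum-free medium with 22 nM ³H-cortisone and compound in 1% DMSO, 37 °C, 2 h. Medium sampled into anti-cortisol antibody/SPA bead mix, shaken to equilibrium, scintillation counted. Percent inhibition against high controls (no compound) and low controls (no cells).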

Compound | inhibition [1] | inhibition [2] | half-life [3] | inhibition [4]
Cn1cccc1CNC(=O)CC12CC3CC(CC(C3)C1)C2 | inactive | inactive |  | 
O=C(NCc1ccco1)C12CC3CC(CC(C3)C1)C2 | inactive | inactive |  | 
Cc1ccsc1CN(C)C(=O)C12CC3CC(CC(C3)C1)C2 | inactive | inactive |  | 
CN(Cc1cccn1C)C(=O)CC12CC3CC(CC(C3)C1)C2 | inactive | inactive |  | 
O=C(NCCc1cccs1)C12CC3CC(CC(C3)C1)C2 | inactive | inactive |  | 
Cc1ccc(C2(C(=O)N(C)Cc3cccs3)CC2)cc1 | inactive | inactive |  | 
CN(Cc1cccs1)C(=O)CC12CC3CC(CC(C3)C1)C2 | inactive | inactive |  | 
CN(Cc1cccs1)C(=O)C1(c2ccc(Cl)cc2)CC1 | inactive | inactive |  | 
CN(Cc1ccsc1)C(=O)C12CC3CC(CC(C3)C1)C2 | inactive | inactive |  | 
CN(CCc1cccs1)C(=O)C12CC3CC(CC(C3)C1)C2 | inactive | inactive |  | 
Cc1cccc(CN(C)C(=O)C23CC4CC(CC(C4)C2)C3)c1 | inactive | inactive |  | 
CN(Cc1cccs1)C(=O)C1(c2ccc(Cl)cc2)CCCC1 | inactive | inactive |  | 
CN(Cc1cccs1)C(=O)C12CC3CC(CC(C3)C1)C2 | inactive | inactive | 1 h | 
Cc1csc(CNC(=O)C23CC4CC(CC(C4)C2)C3)c1 | inactive | inactive |  | 
CN(Cc1ccnn1C)C(=O)C12CC3CC(CC(C3)C1)C2 | inactive | inactive |  | 
O=C(NCc1cccnc1)C12CC3CC(CC(C3)C1)C2 | inactive | inactive |  | 
O=C(NCc1ccccn1)C12CC3CC(CC(C3)C1)C2 | inactive | inactive |  | 
Cc1cccc(CN(C)C(=O)C23CC4CC(CC(C4)C2)C3)n1 | inactive | inactive |  | 
O=C(NCCc1ccccn1)C12CC3CC(CC(C3)C1)C2 | inactive | inactive |  | 
CN(Cc1nccn1C)C(=O)C12CC3CC(CC(C3)C1)C2 | inactive | inactive |  | 
CC(=O)Nc1cccc(CN(C)C(=O)C23CC4CC(CC(C4)C2)C3)c1 | inactive | inactive |  | 

Compound | inhibition [1] | inhibition [2] | half-life [3] | inhibition [4]
CN(Cc1cccnc1)C(=O)C12CC3CC(CC(C3)C1)C2 | inactive | inactive |  | 
CN(Cc1cccn1C)C(=O)C12CC3CC(CC(C3)C1)C2 | inactive | inactive | 1 h | 
CN(Cc1cccs1)C(=O)C1(c2ccc(Cl)cc2)CCC1 | inactive | inactive |  | 
O=C(NCc1cccs1)C12CC3CC(CC(C3)C1)C2 | inactive | inactive |  | 
Cc1csc(CN(C)C(=O)C23CC4CC(CC(C4)C2)C3)n1 | inactive | inactive |  | 
Cc1csc(CN(C)C(=O)C23CC4CC(CC(C4)C2)C3)c1 | inactive | inactive |  | 
CN(Cc1ccsc1)C(=O)CC12CC3CC(CC(C3)C1)C2 | inactive | inactive |  | 
CN(Cc1cccc(N)c1)C(=O)C12CC3CC(CC(C3)C1)C2 | inactive | inactive |  | 
CN(CCc1ccccn1)C(=O)C12CC3CC(CC(C3)C1)C2 | inactive | inactive |  | 
CN(Cc1sccc1N)C(=O)C12CC3CC(CC(C3)C1)C2 | inactive | inactive |  | 
CN(Cc1cccs1)C(=O)C1(C)CCCCC1 | inactive | inactive |  | 
CN(Cc1cccs1)C(=O)C12CC3CC(CC1C3)C2 | inactive | inactive |  | 
CN(Cc1cccc(Cl)c1)C(=O)C12CC3CC(CC(C3)C1)C2 | inactive | inactive |  | 
Cn1cccc1CNC(=O)C12CC3CC(CC(C3)C1)C2 | inactive | inactive |  | 
CN(Cc1ccccn1)C(=O)CC12CC3CC(CC(C3)C1)C2 | inactive | inactive |  | 26%
CN(Cc1cccnc1)C(=O)CC12CC3CC(CC(C3)C1)C2 | inactive | inactive |  | 
Cc1ccc(CN(C)C(=O)C23CC4CC(CC(C4)C2)C3)s1 | inactive | inactive |  | 
CN(Cc1ccco1)C(=O)C12CC3CC(CC(C3)C1)C2 | inactive | inactive |  | 
O=C(CC12CC3CC(CC(C3)C1)C2)NCc1cccs1 | inactive | inactive |  | 
CN(Cc1ccc(Cl)s1)C(=O)C12CC3CC(CC(C3)C1)C2 | inactive | inactive |  | 
O=C(NCCc1cccnc1)C12CC3CC(CC(C3)C1)C2 | inactive | inactive |  | 
